The values that follow come from ChEMBL document CHEMBL1148410, “Antitumor agents. 3. Design, synthesis, and biological evaluation of new pyridoisoquinolindione and dihydrothienoquinolindione derivatives with potent cytotoxic activity” (J Med Chem, 2004).

The IC50 is the concentration needed to halve the response being measured. Read a high IC50 as weaker potency.

Format in all cases: functional, cell-based
The test system of one test is CCRF-SB. The experiment in a line: Concentration required to reduce proliferation of human acute B-lymphoblastic (CCRF-SB) cell line by 50% as determined by the MTT method. A digest of the protocol: (§1)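 Leukemia/lymphoma cells grown in RPMI 1640 with 10% FCS, 37 °C, humidified 5% CO2. Compounds were dissolved in DMSO (200 μM initial) and serially diluted in medium. Exponentially growing cells were resuspended at 1×10^5 cells/mL with the drug dilutions. Viability was read by MTT after 96 h at 37 °C. Growth was taken as % of untreated controls, and IC50 came from linear regression. Values are the mean of three independent determinations.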
Background: Tetrazolium assays rely on reduction of a dye to a coloured formazan, in cell work by metabolically active cells.

In the next test the test system is CCRF-CEM. The experiment in a line: Concentration required to reduce proliferation of CD4+ human acuteT-lymphoblastic leukemia (CCRF-CEM) cell line by 50% as determined by the MTT method. A digest of the protocol:
as §1

The subject of a further test is DU-145. The experiment in a line: Concentration required to reduce proliferation of human prostate carcinoma (DU-145) cell line by 50% as determined by the MTT method. A digest of the protocol: (§2)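 Solid-tumour-derived cells (and fibroblasts) were seeded in exponential growth at 5×10^4 cells/mL and allowed to adhere for 16 h before serial drug dilutions were added (DMSO stock 200 μM, diluted in medium). MTT viability was read 4 days later. Untreated controls went through at least three rounds of multiplication. IC50 came from linear regression of % growth versus untreated control, mean of three independent determinations.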

For the next test, the system named is HepG2. The experiment in a line: Concentration required to reduce proliferation of human hepatocellular carcinoma (HepG-2) cell line by 50% as determined by the MTT method. A digest of the protocol: as §2
A further test deals with MCF7. The experiment in a line: Concentration required to reduce proliferation of human breast adenocarcinoma (MCF-7) cell line by 50% as determined by the MTT method. The procedure, abridged:
as §2

Another test deals with MT4. The experiment in a line: Concentration required to reduce proliferation of CD4+ human acute T-lymphoblastic leukemia (MT-4) cell line by 50% as determined by the MTT method. The procedure, abridged: as §1
The subject of the next test is WIL2-NS. In words: Concentration required to reduce proliferation of human splenic B-lymphoblastoid (Wil2-NS) cell line by 50% as determined by the MTT method. The procedure, abridged:
as §1

A further test has as its system SK-MEL-28. In words: Concentration required to reduce proliferation of human melanoma (SKMEL-28) cell line by 50% as determined by the MTT method. The procedure, abridged: as §2
The test system of another test is SK-MES-1. The experiment in a line: Concentration required to reduce proliferation of human lung squamous carcinoma (SKMES-1) cell line by 50% as determined by the MTT method. The procedure, abridged:
as §2

Another test relates to CRL-7065 cell line. The experiment in a line: Concentration required to reduce proliferation of human foreskin fibroblasts (CRL7065) cell line by 50% as determined by the MTT method. The procedure, abridged: as §2

For the molecule `CCOC(=O)C1=CC2C(=O)c3cccnc3C(=O)C2C(c2ccc([N+](=O)[O-])cc2)=N1` (stereo not drawn), the IC50 in the test with CCRF-SB was found to be 15 nM; with CCRF-CEM it was 230 nM; in the test on DU-145 it was 100 nM; with HepG2 it was 500 nM; in the test with MCF7 it was 200 nM; in the test with MT4 it was 10 nM. Also, the IC50 is 30 nM in the test with WIL2-NS, 200 nM in the test with SK-MEL-28 and 80 nM in the test with SK-MES-1.
Take `CCOC(=O)C1=CC2C(=O)c3cccnc3C(=O)C2C(c2ccccc2)=N1` (stereo not drawn): the IC50 worked out at 600 nM in the test with CCRF-SB; 700 nM in the test with CCRF-CEM; 1000 nM with DU-145; 1000 nM in the test with HepG2; 300 nM with MCF7; 700 nM in the test on MT4. Moreover, the results for the IC50 with WIL2-NS, in the test with SK-MEL-28 and in the test with SK-MES-1 were 1000 nM, 800 nM and 300 nM, respectively.
As for `CCOC(=O)C1(N)CSC2=C1C(=O)c1ncccc1C2=O` (stereo not drawn), the 50% inhibitory concentration (IC50) turned out to be 10 nM with CCRF-SB; 70 nM with CCRF-CEM; 90 nM in the test on CRL-7065 cell line; 80 nM in the test on DU-145; 600 nM in the test on HepG2; 200 nM in the test with MCF7. The 50% inhibitory concentration (IC50) in the test with MT4 was 20 nM; in the test on WIL2-NS, 60 nM; with SK-MEL-28, 200 nM; in the test with SK-MES-1, 100 nM.
Take `CCOC(=O)C1=CC2C(=O)c3cccnc3C(=O)C2C(c2ccc(Br)cc2)=N1` (stereo not drawn): the IC50 was 800 nM with CCRF-SB; 1300 nM in the test with CCRF-CEM; 1300 nM in the test with CRL-7065 cell line; 1300 nM in the test with DU-145; 2300 nM with HepG2; 600 nM in the test on MCF7. The half-inhibitory concentration (IC50) in the test with MT4 is 700 nM; in the test with WIL2-NS, 2100 nM; in the test with SK-MEL-28, 900 nM; in the test on SK-MES-1, 500 nM.
Regarding `CCOC(=O)C1=CC2C(=O)c3cccnc3C(=O)C2C(c2ccc(N(C)C)cc2)=N1` (stereo not drawn), the IC50 with CCRF-SB was found to be 2200 nM; with CCRF-CEM, 2300 nM; in the test on DU-145, 1900 nM; in the test with HepG2, 2200 nM; in the test with MCF7 it was 1600 nM; with MT4, 2000 nM. Further, the IC50 with WIL2-NS was determined as 2500 nM; in the test on SK-MEL-28 it was 1900 nM; with SK-MES-1, 1800 nM.
Regarding `CCOC(=O)C1(N)CSC2=C1C(=O)c1cccnc1C2=O` (stereo not drawn), the IC50 in the test with CCRF-SB turned out to be 600 nM; in the test with CCRF-CEM it was 2000 nM; with CRL-7065 cell line, 1700 nM; in the test on DU-145, 1200 nM; in the test with HepG2, 500 nM; in the test on MCF7 it was 500 nM. Further, the IC50 in the test with MT4 worked out at 500 nM; in the test with WIL2-NS, 3100 nM; in the test on SK-MEL-28, 1100 nM; in the test with SK-MES-1 it was 900 nM.
For the molecule `CCOC(=O)C1=CC2C(=O)c3cccnc3C(=O)C2C(c2ccc(OC)cc2)=N1` (stereo not drawn), the IC50 came out at 900 nM in the test on CCRF-SB; 1500 nM in the test on CCRF-CEM; 1500 nM in the test with CRL-7065 cell line; 1500 nM with DU-145; 2000 nM with HepG2; 900 nM with MCF7. Also, the IC50 in the test with MT4 was found to be 1000 nM; in the test with WIL2-NS, 2100 nM; with SK-MEL-28 it was 1000 nM; with SK-MES-1, 1200 nM.
Consider `CCOC(=O)C1=CC2C(=O)c3ncccc3C(=O)C2C(c2ccc(Br)cc2)=N1` (stereo not drawn), for which the IC50 in the test on CCRF-SB came out at 10 nM; in the test on CCRF-CEM, 200 nM; with CRL-7065 cell line, 50 nM; in the test with DU-145 it was 50 nM; in the test with HepG2, 300 nM; in the test with MCF7, 200 nM. The IC50 with MT4 is 10 nM; in the test with WIL2-NS, 20 nM; in the test with SK-MEL-28 it was 200 nM; with SK-MES-1 it was 90 nM.
Take `CCOC(=O)C1=CC2C(=O)c3ncccc3C(=O)C2C(c2ccccc2)=N1` (stereo not drawn): the half-inhibitory concentration (IC50) with CCRF-SB came out at 10 nM; with CCRF-CEM, 200 nM; with DU-145 it was 1500 nM; with HepG2, 2000 nM; in the test with MCF7, 500 nM; in the test on MT4 it was 15 nM. In addition, the concentration for half-maximal inhibition (IC50) in the test on WIL2-NS worked out at 20 nM; in the test with SK-MEL-28 it was 800 nM; in the test with SK-MES-1, 500 nM.
For `CCOC(=O)C1=CC2C(=O)c3ncccc3C(=O)C2C(c2ccc(OC)cc2)=N1` (stereo not drawn), the IC50 is 100 nM with CCRF-SB; 100 nM in the test with CCRF-CEM; 1500 nM in the test with DU-145; 1000 nM with HepG2; 1500 nM with MCF7; 400 nM in the test on MT4. Further, the IC50 came to 90 nM in the test on WIL2-NS, 300 nM with SK-MEL-28 and 1600 nM with SK-MES-1.
For the molecule `CCOC(=O)C1=CC2C(=O)c3cccnc3C(=O)C2C(c2ccc(Cl)cc2)=N1` (stereo not drawn), the IC50 with CCRF-SB was 700 nM; in the test with CCRF-CEM, 800 nM; with CRL-7065 cell line it was 900 nM; in the test with DU-145 it was 1500 nM; in the test on HepG2, 2000 nM; in the test with MCF7 it was 500 nM. Besides, the IC50 worked out at 700 nM with MT4, 2000 nM in the test with WIL2-NS, 800 nM in the test on SK-MEL-28 and 500 nM in the test with SK-MES-1.
Turning to `CCOC(=O)C1=CC2C(=O)c3cccnc3C(=O)C2C(c2ccc(C)cc2)=N1` (stereo not drawn), the IC50 in the test with CCRF-SB amounted to 1000 nM; with CCRF-CEM it was 1000 nM; in the test with DU-145, 1900 nM; with HepG2, 1900 nM; with MCF7 it was 1600 nM; in the test on MT4, 1000 nM. Besides, the half-inhibitory concentration (IC50) in the test on WIL2-NS came to 2500 nM; with SK-MEL-28, 1300 nM; in the test on SK-MES-1, 1200 nM.
For `CCOC(=O)C1=CC2C(=O)c3ncccc3C(=O)C2C(c2ccc(Cl)cc2)=N1` (stereo not drawn), the concentration for half-maximal inhibition (IC50) in the test on CCRF-SB is 7 nM; in the test with CCRF-CEM, 150 nM; with CRL-7065 cell line, 40 nM; in the test on DU-145, 30 nM; in the test with HepG2 it was 400 nM; in the test with MCF7 it was 300 nM. For the same molecule, the IC50 in the test with MT4 was found to be 6 nM; with WIL2-NS, 10 nM; with SK-MEL-28, 200 nM; in the test with SK-MES-1 it was 50 nM.
On to `CCOC(=O)C1=CC2C(=O)c3ncccc3C(=O)C2C(c2ccc(C)cc2)=N1` (stereo not drawn), for which the IC50 in the test on CCRF-SB was 90 nM; in the test on CCRF-CEM it was 20 nM; in the test on CRL-7065 cell line, 70 nM; with DU-145, 1000 nM; with HepG2 it was 900 nM; in the test with MCF7, 1000 nM. Moreover, the IC50 was found to be 300 nM in the test with MT4, 30 nM in the test on WIL2-NS, 200 nM with SK-MEL-28 and 1000 nM in the test on SK-MES-1.
Regarding `CCOC(=O)C1=CC2C(=O)c3ncccc3C(=O)C2C(c2ccc(N(C)C)cc2)=N1` (stereo not drawn), the IC50 with CCRF-SB was 900 nM; in the test on CCRF-CEM, 1200 nM; in the test on DU-145, 1000 nM; with HepG2 it was 900 nM; in the test on MCF7 it was 1000 nM; with MT4, 900 nM. Besides, the IC50 in the test on WIL2-NS came to 1400 nM; with SK-MEL-28, 900 nM; in the test on SK-MES-1, 1000 nM.
